Experimental data as given in ChEMBL document CHEMBL4627371, “Discovery of novel heat shock protein (Hsp90) inhibitors based on luminespib with potent antitumor activity” (Bioorg Med Chem Lett, 2020).

Tests used:
[1] = Toxicity in BALB/c nu/nu mouse xenografted with human A2780 cells assessed as effect on body weight at 50 mg/kg, iv administered 3 times a week for 3 weeks starting from 5 to 6 days post tumor inoculation; assay type: organism-based; conditions: in vivo
How it was run: (§1)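 Human A2780 ovarian adenocarcinoma cells were cultured and implanted into BALB/c-nu/nude mice, n = 6 per group. Tumor size and volume were measured 5 or 6 days later. Compounds were suspended in 1% carboxymethyl cellulose and given intravenously. Deaths and body weight were monitored. Tumor growth inhibition = [1 − (mean treated tumor volume)/(mean control tumor volume)] × 100%.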

[2] = Toxicity in BALB/c nu/nu mouse xenografted with human A2780 cells assessed as mouse death at 50 mg/kg, iv administered 3 times a week for 3 weeks starting from 5 to 6 days post tumor inoculation; assay type: organism-based; conditions: in vivo; how it was run: as §1
[3] = Toxicity in BALB/c athymic nu/nu mouse xenografted with human NCI-H1975 cells assessed as mouse death at 150 mg/kg, iv administered once a week for 3 weeks; assay type: organism-based; conditions: in vivo, 504 h
[4] = system: NCI-H1975; test: Antitumor activity against human NCI-H1975 cells xenografted in BALB/c athymic nu/nu mouse assessed as tumor growth inhibition at 150 mg/kg, iv administered once a week for 3 weeks relative to control; conditions: 504 h, read-out: TGI
[5] = system: A2780; test: Antitumor activity against human A2780 cells xenografted in BALB/c nu/nu mouse assessed as tumor growth inhibition at 50 mg/kg, iv administered 3 times a week for 3 weeks starting from 5 to 6 days post tumor inoculation relative to control; assay type: functional; conditions: read-out: TGI; how it was run: as §1
[6] = system: A2780; test: Cytotoxicity against human A2780 cells assessed as cell growth inhibition; assay type: functional, cell-based
[7] = Toxicity in BALB/c athymic nu/nu mouse xenografted with human NCI-H1975 cells assessed as effect on body weight at 150 mg/kg, iv administered once a week for 3 weeks; assay type: organism-based; conditions: in vivo, 504 h
[8] = system: HCT-116; test: Cytotoxicity against human HCT116 cells assessed as cell growth inhibition; assay type: functional, cell-based

Question: Which Activity [1] does the source give for `CCNC(=O)c1noc(-c2cc(C(C)C)c(O)cc2O)c1-c1ccc(CN2CCOCC2)cc1` [LUMINESPIB] here?
Answer: Non-Toxic

Question: What about the Activity [2] of the same compound?
Answer: Non-Toxic

Question: And the Activity [3]?
Answer: Non-Toxic

Question: What about the inhibition in vivo at 150 mg/kg [4] of the same compound?
Answer: 43.5%

Question: And the inhibition in vivo at 50 mg/kg [5]?
Answer: 48%

Question: What about the IC50 [6] of the same compound?
Answer: 6 nM

Question: And the Activity [7]?
Answer: Non-Toxic

Question: What about the IC50 [8] of the same compound?
Answer: 20 nM
